Measurements as given in ChEMBL document CHEMBL3351943, “Binding modes of reverse fosmidomycin analogs toward the antimalarial target IspC” (J Med Chem, 2014).

Experiments:
[1] = Inhibition of Plasmodium falciparum IspC using 1-deoxy-D-xylulose 5-phosphate as substrate by photometric analysis
Summary of the method: (§1)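 Photometric enzyme assay run per an earlier method. IC50 was fitted by nonlinear regression from eight or more data points. Generally two or three independent determinations were made.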

[2] = target: T1, 1-deoxy-D-xylulose 5-phosphate reductoisomerase (Mycobacterium tuberculosis, UniProt P9WNS1); assay: Inhibition of Mycobacterium tuberculosis IspC using 1-deoxy-D-xylulose 5-phosphate as substrate by photometric analysis
T1 sequence (P9WNS1 whole entry): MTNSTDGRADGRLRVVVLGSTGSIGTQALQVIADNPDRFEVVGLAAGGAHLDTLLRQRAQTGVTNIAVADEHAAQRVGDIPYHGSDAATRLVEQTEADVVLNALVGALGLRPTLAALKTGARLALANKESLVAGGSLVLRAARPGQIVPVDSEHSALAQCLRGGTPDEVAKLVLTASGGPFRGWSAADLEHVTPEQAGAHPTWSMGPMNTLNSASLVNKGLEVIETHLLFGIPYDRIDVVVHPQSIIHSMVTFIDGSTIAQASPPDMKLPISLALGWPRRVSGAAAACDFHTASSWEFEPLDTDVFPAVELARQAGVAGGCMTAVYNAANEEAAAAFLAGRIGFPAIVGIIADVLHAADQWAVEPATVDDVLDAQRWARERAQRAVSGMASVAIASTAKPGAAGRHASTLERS

[3] = system: Plasmodium falciparum; assay: Antimicrobial activity against chloroquine-sensitive Plasmodium falciparum 3D7 assessed as growth inhibition after 3 days by HRP2-based ELISA; type: functional, organism-based; conditions: 3D7, 72 h
Summary of the method: (§2)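 Parasite growth followed by ELISA for P. falciparum histidine-rich protein 2; values are the mean of two duplicate determinations.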

[4] = system: Plasmodium falciparum; assay: Antimicrobial activity against chloroquine-resistant Plasmodium falciparum Dd2 assessed as growth inhibition after 3 days by HRP2-based ELISA; type: functional; conditions: Dd2, 72 h; summary of the method: as §2
[5] = target: T2, 1-deoxy-D-xylulose 5-phosphate reductoisomerase (Escherichia coli K-12, UniProt P45568); assay: Inhibition of Escherichia coli M15 recombinant IspC using 1-deoxy-D-xylulose 5-phosphate as substrate by photometric analysis; summary of the method: as §1
T2 sequence (P45568 whole entry): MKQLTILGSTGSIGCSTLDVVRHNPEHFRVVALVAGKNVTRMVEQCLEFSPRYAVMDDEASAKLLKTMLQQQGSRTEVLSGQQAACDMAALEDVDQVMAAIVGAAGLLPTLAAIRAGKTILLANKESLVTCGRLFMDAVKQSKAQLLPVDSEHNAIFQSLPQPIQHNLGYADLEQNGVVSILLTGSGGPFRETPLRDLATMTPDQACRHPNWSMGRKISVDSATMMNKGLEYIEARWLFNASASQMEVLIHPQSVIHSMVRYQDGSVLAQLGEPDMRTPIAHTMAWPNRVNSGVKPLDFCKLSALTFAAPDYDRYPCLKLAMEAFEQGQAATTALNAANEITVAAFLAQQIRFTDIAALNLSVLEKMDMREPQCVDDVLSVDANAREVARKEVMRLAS

[6] = system: Plasmodium falciparum; assay: Antimicrobial activity against multidrug-resistant Plasmodium falciparum FCR3 assessed as growth inhibition after 3 days by HRP2-based ELISA; type: functional, organism-based; conditions: FCR3, 72 h; summary of the method: as §2

## COc1ccc(C(CCC(=O)NO)P(=O)(O)O)cc1OC (stereo unspecified)
[1]
  IC50: 0.13 µM
[2]
  IC50: 163 µM
[3]
  IC50: 6.8 µM
[4]
  IC50: 8.1 µM
[5]
  IC50: 1.5 µM

## O=P(O)(O)CCC(c1cccc2ccccc12)P(=O)(O)O (stereo unspecified)
[1]
  IC50: > 300 µM
[2]
  IC50: > 500 µM
[3]
  IC50: > 50 µM
[5]
  IC50: > 500 µM

## Cc1ccc(C(CCC(=O)NO)P(=O)(O)O)cc1 (stereo unspecified)
[1]
  IC50: 0.19 µM
[2]
  IC50: 11 µM
[3]
  IC50: 2.6 µM
[4]
  IC50: 2.8 µM
[5]
  IC50: 0.7 µM

## COc1ccc(C(OCC(=O)NO)P(=O)(O)O)cc1 (stereo unspecified)
[1]
  IC50: 2.2 µM
[2]
  IC50: 352 µM
[3]
  IC50: > 50 µM
[5]
  IC50: 17 µM

## CN(O)C(=O)CCCC(c1ccccc1)P(=O)(O)O (stereo unspecified)
[1]
  IC50: 2.1 µM
[2]
  IC50: 429 µM
[3]
  IC50: > 50 µM
[5]
  IC50: 4.3 µM

## COc1ccc(C(CCC(=O)N(C)O)P(=O)(O)O)cc1OC (stereo unspecified)
[1]
  IC50: 0.06 µM
[2]
  IC50: 29 µM
[3]
  IC50: 0.29 µM
[4]
  IC50: 1.2 µM
[5]
  IC50: 0.32 µM

## CN(O)C(=O)CCC(NC(=O)c1ccccc1)P(=O)(O)O (stereo unspecified)
[1]
  IC50: 9.1 µM
[2]
  IC50: 238 µM
[3]
  IC50: > 50 µM
[5]
  IC50: 11 µM

## Cc1ccc(C(CCC(=O)N(C)O)P(=O)(O)O)cc1 (stereo unspecified)
[1]
  IC50: 0.01 µM
[3]
  IC50: 0.21 µM
[6]
  IC50: 0.38 µM
[4]
  IC50: 0.25 µM
[5]
  IC50: 0.29 µM

## COc1ccc(C(CCC(=O)N(C)O)P(=O)(O)O)cc1 (stereo unspecified)
[1]
  IC50: 0.02 µM
[2]
  IC50: 2 µM
[3]
  IC50: 0.1 µM
[6]
  IC50: 0.57 µM
[4]
  IC50: 0.3 µM
[5]
  IC50: 0.07 µM

## O=C(CCC(c1ccccc1)P(=O)(O)O)Nc1ccccc1O (stereo unspecified)
[1]
  IC50: > 300 µM
[2]
  IC50: > 500 µM
[3]
  IC50: > 50 µM
[5]
  IC50: > 500 µM

## COc1ccc(C(CCC(=O)NO)P(=O)(O)O)cc1 (stereo unspecified)
[1]
  IC50: 0.08 µM
[2]
  IC50: 15 µM
[3]
  IC50: 1.7 µM
[4]
  IC50: 3.6 µM
[5]
  IC50: 0.14 µM

## COc1ccc(C(OCC(=O)N(C)O)P(=O)(O)O)cc1 (stereo unspecified)
[1]
  IC50: 0.05 µM
[2]
  IC50: 2.8 µM
[3]
  IC50: 0.31 µM
[6]
  IC50: 0.41 µM
[4]
  IC50: 1.1 µM
[5]
  IC50: 0.45 µM

## O=C(CCC(NC(=O)c1ccccc1)P(=O)(O)O)NO (stereo unspecified)
[1]
  IC50: > 1000 µM
[2]
  IC50: > 1000 µM
[3]
  IC50: > 50 µM
[5]
  IC50: 741 µM
